From ChEMBL document CHEMBL1137710, “Synthesis and in vitro antitumor activity of new quinoxaline derivatives” (2009)

Columns and labels:
Type in all cases: functional
[1] = system: SNB-75; assay: Growth inhibition of human SNB75 cells after 48 hrs by sulforhodamine B assay; settings: SNB-75, 48 h
Procedure, shortened: (§1)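 Run in the NCI 60-human-tumour-cell-line panel, tested over a 5-log dose range. Dose–response curves gave three values per cell line, each as a log10 molar concentration: GI50 (50% inhibition of net cell growth), TGI (total inhibition of net growth) and LC50 (50% net cell death). The mean graph midpoint is the arithmetic mean over all lines, with insensitive lines entered at the highest concentration tested.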

[2] = system: HCT-15; assay: Growth inhibition of human HCT15 cells after 48 hrs by sulforhodamine B assay; settings: HCT-15, 48 h
Procedure, shortened: (§2)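 NCI 60-human-tumor-cell-line panel, with compounds tested over a 5-log dose range. Values are taken from dose-response curves as log10 molar concentrations: GI50 is 50% net growth inhibition, TGI is total growth inhibition, and LC50 is 50% net cell death.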

[3] = system: SN12C; assay: Growth inhibition of human SN12C cells after 48 hrs by sulforhodamine B assay; procedure, shortened: as §1
[4] = system: SR; assay: Growth inhibition of human SR cells after 48 hrs by sulforhodamine B assay; procedure, shortened: as §1
[5] = system: HL-60(TB); assay: Growth inhibition of human HL-60(TB) cells after 48 hrs by sulforhodamine B assay; settings: HL-60, 48 h
Procedure, shortened: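 Tested only on compounds active in a three-line prescreen, in the NCI 60-human-tumour-cell-line panel over a 5-log dose range. Values come from dose–response curves as log10 molar GI50, the concentration inhibiting 50% net cell growth. Log10 TGI (total growth inhibition) and log10 LC50 (50% net cell death) were derived too. Mean graph midpoints include insensitive lines at the highest concentration tested.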

[6] = system: SK-OV-3; assay: Growth inhibition of human SKOV3 cells after 48 hrs by sulforhodamine B assay; settings: SK-OV-3, 48 h; procedure, shortened: as §2
[7] = system: DU-145; assay: Growth inhibition of human DU145 cells after 48 hrs by sulforhodamine B assay; settings: DU-145, 48 h; procedure, shortened: as §2
[8] = system: BT-549; assay: Growth inhibition of human BT549 cells after 48 hrs by sulforhodamine B assay; settings: BT-549, 48 h; procedure, shortened: as §2
[9] = system: UACC-257; assay: Growth inhibition of human UACC257 cells after 48 hrs by sulforhodamine B assay; settings: UACC-257, 48 h; procedure, shortened: as §1
[10] = system: IGROV-1; assay: Growth inhibition of human IGROV1 cells after 48 hrs by sulforhodamine B assay; settings: IGROV-1, 48 h; procedure, shortened: as §2
[11] = system: NCI-H460; assay: Anticancer activity against human NCI-H460 cells assessed as cell growth at 100 uM after 48 hrs by sulforhodamine B assay; settings: NCI-H460, 48 h, read-out: Activity
[12] = system: HT-29; assay: Growth inhibition of human HT-29 cells after 48 hrs by sulforhodamine B assay; settings: HT-29, 48 h; procedure, shortened: as §2
[13] = system: MOLT-4; assay: Growth inhibition of human MOLT4 cells after 48 hrs by sulforhodamine B assay; settings: MOLT-4, 48 h; procedure, shortened: as §2
[14] = system: HOP-62; assay: Growth inhibition of human HOP62 cells after 48 hrs by sulforhodamine B assay; settings: HOP-62, 48 h; procedure, shortened: as §2
[15] = system: NCI-H460; assay: Growth inhibition of human NCI-H460 cells after 48 hrs by sulforhodamine B assay; settings: NCI-H460, 48 h; procedure, shortened: as §2
[16] = system: PC-3; assay: Growth inhibition of human PC3 cells after 48 hrs by sulforhodamine B assay; settings: PC-3, 48 h; procedure, shortened: as §2
[17] = system: HOP-92; assay: Growth inhibition of human HOP92 cells after 48 hrs by sulforhodamine B assay; settings: HOP-92, 48 h; procedure, shortened: as §2
[18] = system: A549; assay: Growth inhibition of human A549 cells after 48 hrs by sulforhodamine B assay; settings: A549, 48 h; procedure, shortened: as §2
[19] = system: UO-31; assay: Growth inhibition of human UO31 cells after 48 hrs by sulforhodamine B assay; settings: UO-31, 48 h; procedure, shortened: as §1
[20] = system: ACHN; assay: Growth inhibition of human ACHN cells after 48 hrs by sulforhodamine B assay
[21] = system: KM12; assay: Growth inhibition of human KM12 cells after 48 hrs by sulforhodamine B assay; settings: KM12, 48 h; procedure, shortened: as §2
[22] = system: TK-10; assay: Growth inhibition of human TK10 cells after 48 hrs by sulforhodamine B assay; settings: TK-10, 48 h; procedure, shortened: as §1
[23] = system: A498; assay: Growth inhibition of human A498 cells after 48 hrs by sulforhodamine B assay; settings: A498, 48 h; procedure, shortened: as §2
[24] = system: NCI-H226; assay: Growth inhibition of human NCI-H226 cells after 48 hrs by sulforhodamine B assay; settings: NCI-H226, 48 h; procedure, shortened: as §2
[25] = system: EKVX; assay: Growth inhibition of human EKVX cells after 48 hrs by sulforhodamine B assay; procedure, shortened: as §2
[26] = system: MCF7; assay: Growth inhibition of human MCF7 cells after 48 hrs by sulforhodamine B assay; settings: MCF7, 48 h; procedure, shortened: as §2
[27] = system: OVCAR-8; assay: Growth inhibition of human OVCAR8 cells after 48 hrs by sulforhodamine B assay; settings: OVCAR-8, 48 h; procedure, shortened: as §2
[28] = read-out: pLC50 (the source's name) (converted)

## Nc1cc(N)c2nc(-c3ccccc3)c(NCc3ccc(F)cc3)nc2c1
[1]
  GI50: 2.14 µM
  LC50: > 100 µM
[1]; read-out: pTGI (converted)
  TGI: 5.01 µM
[2]
  GI50: 3.31 µM
  LC50: > 100 µM
[2]; read-out: pTGI (converted)
  TGI: 19.1 µM
[3]
  GI50: 7.59 µM
[3]; [28]
  CC50: 64.6 µM
[3]; read-out: pTGI (converted)
  TGI: 23.4 µM
[4]
  GI50: 4.07 µM
  LC50 (concentration giving 50% net cell death): > 100 µM
[4]; read-out: pTGI (converted)
  TGI: > 100 µM
[5]
  GI50: 3.89 µM
  LC50: > 100 µM
[5]; read-out: pTGI (converted)
  TGI: > 100 µM
[6]
  GI50: 12.9 µM
[6]; [28]
  CC50: 53.7 µM
[6]; read-out: pTGI (converted)
  TGI: 26.3 µM
[7]
  GI50: 1.51 µM
[7]; [28]
  CC50: 9.77 µM
[7]; read-out: pTGI (converted)
  TGI: 3.8 µM
[8]
  GI50: 1.7 µM
[8]; [28]
  CC50: 6.31 µM
[8]; read-out: pTGI (converted)
  TGI: 3.24 µM
[9]
  GI50: 2.04 µM
[9]; [28]
  CC50: 8.91 µM
[9]; read-out: pTGI (converted)
  TGI: 4.27 µM
[10]
  GI50: 3.09 µM
[10]; [28]
  CC50: > 100 µM
[10]; read-out: pTGI (converted)
  TGI: > 100 µM
[11]
  growth at 100 µM: 1%
[12]
  GI50: 3.16 µM
  LC50: > 100 µM
[12]; read-out: pTGI (converted)
  TGI: 12.6 µM
[13]
  GI50: > 100 µM
  LC50: > 100 µM
[13]; read-out: pTGI (converted)
  TGI: > 100 µM
[14]
  GI50: 38.9 µM
  LC50: > 100 µM
[14]; read-out: pTGI (converted)
  TGI: > 100 µM
[15]
  GI50: 4.07 µM
  LC50 (50% net cell kill): > 100 µM
[15]; read-out: pTGI (converted)
  TGI: 25.7 µM
[16]
  GI50: 3.47 µM
[16]; [28]
  CC50: > 100 µM
[16]; read-out: pTGI (converted)
  TGI: 15.5 µM
[17]
  GI50: 3.31 µM
  LC50 (50% net cell death): > 100 µM
[17]; read-out: pTGI (converted)
  TGI: 6.92 µM
[18]
  GI50: 17.8 µM
  LC50: 69.2 µM
[18]; read-out: pTGI (converted)
  TGI: 34.7 µM
[19]
  GI50: 3.8 µM
[19]; [28]
  CC50: > 100 µM
[19]; read-out: pTGI (converted)
  TGI: > 100 µM
[20]
  GI50: 1.7 µM
[20]; [28]
  CC50: 5.62 µM
[20]; read-out: pTGI (converted)
  TGI: 3.09 µM
[21]
  GI50: 2.82 µM
  LC50 (50% net cell kill): > 100 µM
[21]; read-out: pTGI (converted)
  TGI: 7.41 µM
[22]
  GI50: 5.89 µM
[22]; [28]
  CC50: 53.7 µM
[22]; read-out: pTGI (converted)
  TGI: 20 µM
[23]
  GI50: 17 µM
[23]; [28]
  CC50: 57.5 µM
[23]; read-out: pTGI (converted)
  TGI: 30.9 µM
[24]
  GI50: 22.4 µM
  LC50: > 100 µM
[24]; read-out: pTGI (converted)
  TGI: 47.9 µM
[25]
  GI50: 1.91 µM
  LC50 (50% net cell kill): 8.71 µM
[25]; read-out: pTGI (converted)
  TGI: 4.07 µM
[26]
  GI50: 3.02 µM
[26]; [28]
  CC50: > 100 µM
[26]; read-out: pTGI (converted)
  TGI: > 100 µM
[27]
  GI50: 2.63 µM
[27]; [28]
  CC50: 21.9 µM
[27]; read-out: pTGI (converted)
  TGI: 6.03 µM
